The record followed here is ChEMBL document CHEMBL4828755, “A sulfonyl fluoride derivative inhibits EGFRL858R/T790M/C797S by covalent modification of the catalytic lysine” (Eur J Med Chem, 2021).

The target in experiment [1] is Epidermal growth factor receptor (Homo sapiens, UniProt P00533, C797S/L858R/T790M). The experiment in a line: Inhibition of EGFR L858R/T790M/C797S triple mutant (unknown origin) using fluoresceine-labelled poly-GT peptide as substrate incubated for 1 hr by TR-FRET assay. Background: In TR-FRET formats the signal depends on donor and acceptor labels being close together.
Chain of Epidermal growth factor receptor (P00533 25-1210 T790M/C797S/L858R limits assumed): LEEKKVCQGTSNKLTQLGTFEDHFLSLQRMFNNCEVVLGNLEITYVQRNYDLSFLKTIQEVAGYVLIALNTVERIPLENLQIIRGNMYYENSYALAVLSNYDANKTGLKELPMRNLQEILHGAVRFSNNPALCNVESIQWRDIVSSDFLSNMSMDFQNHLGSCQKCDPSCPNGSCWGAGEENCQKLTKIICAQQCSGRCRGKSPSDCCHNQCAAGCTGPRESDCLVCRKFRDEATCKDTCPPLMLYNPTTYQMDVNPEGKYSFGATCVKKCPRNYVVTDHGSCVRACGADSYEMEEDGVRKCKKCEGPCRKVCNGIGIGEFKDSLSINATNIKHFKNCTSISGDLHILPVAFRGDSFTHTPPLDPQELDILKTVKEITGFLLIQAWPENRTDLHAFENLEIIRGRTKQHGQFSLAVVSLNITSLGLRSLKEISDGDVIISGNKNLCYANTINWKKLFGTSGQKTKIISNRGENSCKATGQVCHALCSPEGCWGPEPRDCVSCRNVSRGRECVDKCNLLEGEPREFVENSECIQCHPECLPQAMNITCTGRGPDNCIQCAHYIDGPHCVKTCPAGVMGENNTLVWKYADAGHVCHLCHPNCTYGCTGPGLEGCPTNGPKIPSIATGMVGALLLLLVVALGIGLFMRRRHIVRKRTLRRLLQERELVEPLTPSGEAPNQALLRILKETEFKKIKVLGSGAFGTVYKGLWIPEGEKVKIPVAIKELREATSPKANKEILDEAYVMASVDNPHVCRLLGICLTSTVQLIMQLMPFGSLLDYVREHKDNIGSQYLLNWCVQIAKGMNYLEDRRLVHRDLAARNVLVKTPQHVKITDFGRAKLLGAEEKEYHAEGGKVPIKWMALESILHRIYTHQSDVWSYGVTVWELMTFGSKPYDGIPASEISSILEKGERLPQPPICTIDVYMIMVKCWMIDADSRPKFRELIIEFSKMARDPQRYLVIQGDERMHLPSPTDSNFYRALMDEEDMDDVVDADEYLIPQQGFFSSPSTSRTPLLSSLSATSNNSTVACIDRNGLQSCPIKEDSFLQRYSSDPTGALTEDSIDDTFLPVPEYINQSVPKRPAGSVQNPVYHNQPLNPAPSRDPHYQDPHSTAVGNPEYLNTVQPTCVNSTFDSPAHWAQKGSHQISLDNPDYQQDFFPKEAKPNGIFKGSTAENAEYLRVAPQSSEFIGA

Experiment [2] relates to BaF3. The experiment in a line: Cytotoxicity against mouse BaF3 cells harboring EGFR L858R/T790M/C797S triple mutant assessed as inhibition of cell proliferation measured after 72 hrs by MTS assay. In kind it is functional, cell-based. The settings on record: BaF3, 72 h. A digest of the protocol: (§1)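 Ba/F3 cells carrying the respective EGFR triple mutant, grown in RPMI-1640 with 2 mM glutamine and 10% FBS at 37°C, 5% CO2. Seeded 20000 cells/well and treated the same day with increasing concentrations (DMSO ≤0.1% final). Viability read by MTS after 72 h, expressed as % inhibition versus untreated controls; at least three independent experiments.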
A general note: Tetrazolium dyes change colour on reduction, which living cells bring about.

The test system of experiment [3] is BaF3. The experiment in a line: Cytotoxicity against mouse BaF3 cells harboring EGFR del19/T790M/C797S triple mutant assessed as inhibition of cell proliferation measured after 72 hrs by MTS assay. The experiment is classed as functional, cell-based. Summed up:
as §1

In experiment [4] the target is Rho-associated protein kinase 1 (Homo sapiens) (UniProt Q13464). Briefly: Inhibition of GST-tagged human recombinant ROCK1 (1 to 535 residues) expressed in baculovirus expression system at 1 uM by Z'-LYTE assay. Summed up:
(§2)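 Z'-LYTE FRET kinase panel; phosphorylation of a reference peptide measured with ATP at each enzyme's Km. Compounds tested in 1% DMSO at 0.1 and/or 1 μM. Values are means of two independent experiments with standard deviations.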

Experiment [5] has as its target Tyrosine-protein kinase JAK1 (Homo sapiens) (UniProt P23458). Briefly: Inhibition of GST-tagged human recombinant JAK1 (866 to 1154 residues) expressed in baculovirus expression system at 1 uM by Z'-LYTE assay. A digest of the protocol:
as §2

For experiment [6], the target named is T1, Aurora kinase A (Homo sapiens) (UniProt O14965).
T1 sequence (whole entry): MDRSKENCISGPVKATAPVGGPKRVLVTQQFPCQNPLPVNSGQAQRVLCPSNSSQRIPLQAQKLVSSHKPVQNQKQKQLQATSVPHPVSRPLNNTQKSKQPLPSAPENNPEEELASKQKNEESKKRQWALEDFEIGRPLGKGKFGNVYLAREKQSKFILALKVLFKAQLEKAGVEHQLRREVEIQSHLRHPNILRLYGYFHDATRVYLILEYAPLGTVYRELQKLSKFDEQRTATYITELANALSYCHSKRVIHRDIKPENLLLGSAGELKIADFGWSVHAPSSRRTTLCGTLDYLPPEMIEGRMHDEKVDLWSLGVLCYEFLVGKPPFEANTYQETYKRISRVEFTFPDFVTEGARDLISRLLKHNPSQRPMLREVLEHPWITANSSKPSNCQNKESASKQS
Briefly: Inhibition of His-tagged human full length recombinant AURKA expressed in baculovirus expression system at 1 uM by Z'-LYTE assay. A digest of the protocol: as §2

Experiment [7] addresses Platelet-derived growth factor receptor alpha (Homo sapiens) (UniProt P16234). The experiment in a line: Inhibition of GST-tagged human recombinant PDGFR alpha (550 to 1089 residues) expressed in baculovirus expression system at 1 uM by Z'-LYTE assay. A digest of the protocol: as §2
Experiment [8] concerns the target Cyclin-dependent kinase 5 (Homo sapiens) (UniProt Q00535). Briefly: Inhibition of GST/His-tagged human full length recombinant CDK5 expressed in baculovirus expression system at 1 uM by Z'-LYTE assay. Summed up: as §2
Experiment [9] concerns the target Tyrosine-protein kinase Lck (Homo sapiens) (UniProt P06239). Briefly: Inhibition of human recombinant LCK at 1 uM by Z'-LYTE assay. Summed up:
as §2

The target of experiment [10] is Mitogen-activated protein kinase 14 (Homo sapiens) (UniProt Q16539). The experiment in a line: Inhibition of GST-tagged human full length recombinant p38 alpha expressed in Escherichia coli at 1 uM by Z'-LYTE assay. Summed up: as §2
In experiment [11] the target is RAC-beta serine/threonine-protein kinase (Homo sapiens) (UniProt P31751). The experiment in a line: Inhibition of His-tagged full length human recombinant AKT2 expressed in baculovirus expression system at 1 uM by Z'-LYTE assay. Summed up:
as §2

The target in experiment [12] is AMP-activated protein kinase, AMPK (Homo sapiens) (UniProt P54646+O43741+P54619+Q9UGJ0+Q9Y478+Q13131+Q9UGI9). Briefly: Inhibition of human recombinant AMPK at 1 uM by Z'-LYTE assay. The experiment is classed as protein-complex assay. A digest of the protocol: as §2
The target of experiment [13] is Tyrosine-protein kinase Blk (Homo sapiens) (UniProt P51451). Briefly: Inhibition of His-tagged human full length recombinant BLK expressed in baculovirus expression system at 1 uM by Z'-LYTE assay. Summed up:
as §2

Experiment [14] concerns the target Proto-oncogene tyrosine-protein kinase Src (Homo sapiens) (UniProt P12931). The experiment in a line: Inhibition of C-terminal His-tagged human recombinant SRC expressed in baculovirus expression system at 1 uM by Z'-LYTE assay. Summed up: as §2
For experiment [15], the target named is Mitogen-activated protein kinase 3 (Homo sapiens) (UniProt P27361). Briefly: Inhibition of GST-tagged human full length recombinant ERK1 expressed in Escherichia coli at 1 uM by Z'-LYTE assay. A digest of the protocol: as §2
Experiment [16] deals with Fibroblast growth factor receptor 4 (Homo sapiens) (UniProt P22455). The experiment in a line: Inhibition of His-tagged human recombinant FGFR4 ([…] residues) expressed in baculovirus expression system at 1 uM by Z'-LYTE assay. A digest of the protocol: as §2
Chain of Fibroblast growth factor receptor 4 (Homo sapiens) (P22455 22-802 limits assumed): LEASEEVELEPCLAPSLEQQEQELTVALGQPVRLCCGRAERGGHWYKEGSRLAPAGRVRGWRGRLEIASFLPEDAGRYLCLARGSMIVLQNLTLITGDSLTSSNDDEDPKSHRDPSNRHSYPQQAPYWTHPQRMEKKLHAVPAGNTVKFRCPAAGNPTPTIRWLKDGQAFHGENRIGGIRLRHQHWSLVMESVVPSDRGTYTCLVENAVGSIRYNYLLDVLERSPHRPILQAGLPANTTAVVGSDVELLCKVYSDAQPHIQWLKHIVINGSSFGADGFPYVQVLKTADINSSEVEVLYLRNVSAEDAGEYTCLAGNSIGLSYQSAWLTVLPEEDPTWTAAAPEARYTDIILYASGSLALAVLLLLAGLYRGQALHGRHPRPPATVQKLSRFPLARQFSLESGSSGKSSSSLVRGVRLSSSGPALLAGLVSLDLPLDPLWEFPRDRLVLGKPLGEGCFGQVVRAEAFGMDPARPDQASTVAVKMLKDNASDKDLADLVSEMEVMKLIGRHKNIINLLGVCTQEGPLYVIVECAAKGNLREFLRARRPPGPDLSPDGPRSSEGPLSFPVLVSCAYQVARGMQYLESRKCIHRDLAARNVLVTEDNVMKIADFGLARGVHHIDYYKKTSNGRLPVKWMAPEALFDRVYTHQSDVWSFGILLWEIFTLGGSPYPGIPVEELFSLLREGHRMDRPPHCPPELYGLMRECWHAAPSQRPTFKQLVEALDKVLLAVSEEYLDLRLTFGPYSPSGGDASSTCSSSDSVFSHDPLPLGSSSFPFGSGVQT
Experiment [17] deals with Cyclin-dependent kinase 2 (Homo sapiens) (UniProt P24941). Briefly: Inhibition of human recombinant CDK2 at 1 uM by Z'-LYTE assay. A digest of the protocol:
as §2

Experiment [18] deals with T2, Inhibitor of nuclear factor kappa-B kinase subunit beta (Homo sapiens) (UniProt O14920).
T2 sequence (whole entry): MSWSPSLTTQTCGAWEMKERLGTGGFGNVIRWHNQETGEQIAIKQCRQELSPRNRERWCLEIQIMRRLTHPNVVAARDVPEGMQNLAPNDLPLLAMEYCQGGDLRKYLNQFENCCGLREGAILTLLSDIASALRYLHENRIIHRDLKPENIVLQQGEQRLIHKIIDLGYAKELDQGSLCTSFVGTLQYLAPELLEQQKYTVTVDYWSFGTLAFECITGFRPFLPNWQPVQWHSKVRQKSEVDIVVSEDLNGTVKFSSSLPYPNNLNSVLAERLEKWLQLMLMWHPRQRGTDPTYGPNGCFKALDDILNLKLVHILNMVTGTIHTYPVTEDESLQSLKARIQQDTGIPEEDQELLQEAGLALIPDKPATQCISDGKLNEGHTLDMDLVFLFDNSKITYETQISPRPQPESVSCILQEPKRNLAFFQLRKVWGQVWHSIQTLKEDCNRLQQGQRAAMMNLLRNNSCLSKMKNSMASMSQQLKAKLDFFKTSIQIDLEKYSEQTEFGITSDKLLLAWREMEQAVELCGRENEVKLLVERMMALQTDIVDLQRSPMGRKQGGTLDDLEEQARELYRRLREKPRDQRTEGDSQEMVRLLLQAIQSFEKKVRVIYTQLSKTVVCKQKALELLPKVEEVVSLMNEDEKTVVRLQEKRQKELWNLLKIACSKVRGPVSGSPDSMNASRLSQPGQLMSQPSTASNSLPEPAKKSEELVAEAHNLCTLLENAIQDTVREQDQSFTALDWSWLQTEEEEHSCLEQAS
Briefly: Inhibition of GST-tagged human full length recombinant IKKbeta expressed in baculovirus expression system at 1 uM by Z'-LYTE assay. A digest of the protocol:
as §2

Experiment [19] concerns the target Vascular endothelial growth factor receptor 2 (Homo sapiens) (UniProt P35968). Briefly: Inhibition of His-tagged human recombinant VEGFR2 (789 to 1356 residues) expressed in baculovirus expression system at 1 uM by Z'-LYTE assay. Summed up: as §2

The source made the active and inactive calls. The calls are words filed in the database; no cut-off is given here.

Chain of Platelet-derived growth factor receptor alpha (Homo sapiens) (P16234 whole entry, the tested form may be a part): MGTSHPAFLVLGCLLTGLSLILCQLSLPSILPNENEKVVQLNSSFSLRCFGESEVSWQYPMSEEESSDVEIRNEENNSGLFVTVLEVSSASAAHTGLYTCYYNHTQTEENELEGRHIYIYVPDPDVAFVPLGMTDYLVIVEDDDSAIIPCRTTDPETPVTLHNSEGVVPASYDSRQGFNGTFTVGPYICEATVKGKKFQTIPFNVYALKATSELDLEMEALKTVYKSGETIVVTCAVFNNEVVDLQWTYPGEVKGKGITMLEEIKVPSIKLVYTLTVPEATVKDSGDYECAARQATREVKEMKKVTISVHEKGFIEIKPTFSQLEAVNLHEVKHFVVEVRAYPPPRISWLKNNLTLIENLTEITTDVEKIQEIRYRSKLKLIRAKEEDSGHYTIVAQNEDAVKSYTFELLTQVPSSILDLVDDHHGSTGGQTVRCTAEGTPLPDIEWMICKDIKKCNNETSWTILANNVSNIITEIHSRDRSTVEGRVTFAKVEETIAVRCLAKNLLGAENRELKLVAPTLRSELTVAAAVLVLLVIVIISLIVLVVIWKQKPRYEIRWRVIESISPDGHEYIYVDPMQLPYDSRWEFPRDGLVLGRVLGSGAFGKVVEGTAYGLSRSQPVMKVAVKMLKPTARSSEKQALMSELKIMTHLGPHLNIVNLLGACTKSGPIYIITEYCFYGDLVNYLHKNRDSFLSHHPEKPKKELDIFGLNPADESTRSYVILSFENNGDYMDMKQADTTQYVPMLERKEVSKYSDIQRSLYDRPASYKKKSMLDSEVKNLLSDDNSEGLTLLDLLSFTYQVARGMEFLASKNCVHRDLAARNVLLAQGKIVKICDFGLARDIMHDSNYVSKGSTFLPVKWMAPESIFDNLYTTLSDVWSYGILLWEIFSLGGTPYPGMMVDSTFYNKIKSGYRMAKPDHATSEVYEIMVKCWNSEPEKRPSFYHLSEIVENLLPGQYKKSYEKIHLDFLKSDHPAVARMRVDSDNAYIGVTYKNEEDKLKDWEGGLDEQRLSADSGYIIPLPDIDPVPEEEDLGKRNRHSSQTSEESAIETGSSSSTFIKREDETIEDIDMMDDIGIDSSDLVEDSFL
Chain of Tyrosine-protein kinase Blk (Homo sapiens) (P51451 2-505 limits assumed): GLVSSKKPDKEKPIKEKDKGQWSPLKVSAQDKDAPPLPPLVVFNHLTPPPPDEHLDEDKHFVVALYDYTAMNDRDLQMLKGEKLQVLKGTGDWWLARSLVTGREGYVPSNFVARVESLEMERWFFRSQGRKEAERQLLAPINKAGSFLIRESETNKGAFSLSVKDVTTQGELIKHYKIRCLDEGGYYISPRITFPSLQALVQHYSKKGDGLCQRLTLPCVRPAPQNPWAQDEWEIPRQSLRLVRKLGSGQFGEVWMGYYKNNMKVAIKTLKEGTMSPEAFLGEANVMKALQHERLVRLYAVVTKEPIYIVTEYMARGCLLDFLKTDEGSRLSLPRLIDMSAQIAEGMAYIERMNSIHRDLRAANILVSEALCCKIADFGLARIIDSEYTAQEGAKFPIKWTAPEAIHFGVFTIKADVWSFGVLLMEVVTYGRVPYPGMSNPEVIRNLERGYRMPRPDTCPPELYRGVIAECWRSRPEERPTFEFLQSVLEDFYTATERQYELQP
Chain of Vascular endothelial growth factor receptor 2 (Homo sapiens) (P35968 whole entry, the tested form may be a part): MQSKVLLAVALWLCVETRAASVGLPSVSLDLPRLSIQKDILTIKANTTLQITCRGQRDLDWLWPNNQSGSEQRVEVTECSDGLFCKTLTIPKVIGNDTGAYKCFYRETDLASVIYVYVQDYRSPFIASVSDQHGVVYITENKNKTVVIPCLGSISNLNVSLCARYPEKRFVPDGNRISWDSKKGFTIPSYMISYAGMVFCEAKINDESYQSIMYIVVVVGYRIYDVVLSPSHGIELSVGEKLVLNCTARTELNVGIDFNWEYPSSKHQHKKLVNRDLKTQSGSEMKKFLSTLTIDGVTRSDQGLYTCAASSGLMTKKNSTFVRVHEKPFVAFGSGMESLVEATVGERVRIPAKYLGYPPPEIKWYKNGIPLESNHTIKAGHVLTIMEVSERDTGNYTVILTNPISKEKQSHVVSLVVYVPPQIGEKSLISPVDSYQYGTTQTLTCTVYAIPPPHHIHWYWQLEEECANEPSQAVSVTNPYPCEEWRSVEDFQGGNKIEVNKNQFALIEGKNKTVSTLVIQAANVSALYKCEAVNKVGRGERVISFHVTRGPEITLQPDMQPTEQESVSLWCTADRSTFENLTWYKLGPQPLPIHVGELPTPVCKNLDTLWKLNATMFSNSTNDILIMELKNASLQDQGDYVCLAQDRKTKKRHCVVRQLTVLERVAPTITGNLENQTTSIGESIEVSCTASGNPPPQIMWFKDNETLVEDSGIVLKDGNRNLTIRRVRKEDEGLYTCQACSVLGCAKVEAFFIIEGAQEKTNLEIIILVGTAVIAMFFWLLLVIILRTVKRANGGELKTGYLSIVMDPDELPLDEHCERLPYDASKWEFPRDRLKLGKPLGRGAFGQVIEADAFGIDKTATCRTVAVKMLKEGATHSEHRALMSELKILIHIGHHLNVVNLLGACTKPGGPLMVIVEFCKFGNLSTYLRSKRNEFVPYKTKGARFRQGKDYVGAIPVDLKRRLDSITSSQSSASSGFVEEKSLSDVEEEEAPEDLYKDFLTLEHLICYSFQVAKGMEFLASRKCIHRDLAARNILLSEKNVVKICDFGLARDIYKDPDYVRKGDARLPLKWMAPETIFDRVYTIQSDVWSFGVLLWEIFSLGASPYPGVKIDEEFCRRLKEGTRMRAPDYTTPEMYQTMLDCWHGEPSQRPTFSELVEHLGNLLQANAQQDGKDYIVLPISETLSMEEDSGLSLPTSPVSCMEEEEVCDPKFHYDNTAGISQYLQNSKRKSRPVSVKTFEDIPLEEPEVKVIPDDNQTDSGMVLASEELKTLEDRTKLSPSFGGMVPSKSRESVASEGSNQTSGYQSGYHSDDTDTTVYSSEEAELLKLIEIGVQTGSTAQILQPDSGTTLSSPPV

Broadly, the IC50 is the point on the concentration scale where inhibition reaches its midpoint. `COc1cc(N2CCN(C(C)=O)CC2)ccc1Nc1ncc(Cl)c(Nc2cccc(NCCS(=O)(=O)F)c2)n1` showed an IC50 in experiment [1] of 0.458 µM.
The same measure, in the same setting: the result for `C=CS(=O)(=O)Nc1cccc(Nc2nc(Nc3ccc(N4CCN(C(C)=O)CC4)cc3OC)ncc2Cl)c1` reads 0.675 µM; that for `COc1cc(N2CCN(C(C)=O)CC2)ccc1Nc1ncc(Cl)c(Nc2cccc(C(=O)Oc3ccc(F)cc3)c2)n1`, more than 10 µM.
For `C=CC(=O)Nc1cc(Nc2nccc(-c3cn(C)c4ccccc34)n2)c(OC)cc1N(C)CCN(C)C` [OSIMERTINIB], the IC50 in the experiment on BaF3 [2] is more than 3 µM. Besides, the outcome in the experiment on BaF3 [3] was inactive.
Turning to `COc1cc(N2CCN(C(C)=O)CC2)ccc1Nc1ncc(Cl)c(Nc2cccc(NC(=O)CCl)c2)n1`, the IC50 in experiment [1] amounted to 0.946 µM.
In the case of `COc1cc(N2CCN(C(C)=O)CC2)ccc1Nc1ncc(Cl)c(Nc2cccc(NC(C)=O)c2)n1`, the inhibition entry in experiment [4], in [6], in [8], in [9], in [10] and in experiment [11] was “inactive” in each case. The inhibition entry in [12], in experiment [13], in [14], in [15], in experiment [16] and in experiment [17] was “inactive” each time. The inhibition result in experiment [18] was “inactive”. The inhibition entry in [5], in [7] and in experiment [19] was “Active” in each case. Moreover, in experiment [1], the IC50 is 1.1 µM.
